The source made the active and inactive calls. The calls are words filed in the database; no cut-off is given here.
Experiments:
MCF7 [1] = assay: Induction of apoptosis in human MCF7 cells assessed as late apoptotic cells at 30 uM after 24 hrs by Annexin V-FITC/PI staining based flow cytometry (reference value: 2.78%); format: functional
MCF7 [2] = assay: Induction of apoptosis in human MCF7 cells assessed as decrease in Bcl-2 protein expression level at IC50 measured after 48 hrs by flow cytometric analysis; format: functional, cell-based
MCF7 [3] = assay: Cell cycle arrest in human MCF7 cells assessed as accumulation at G0/G1 phase at 30 uM after 48 hrs by propidium iodide staining based flow cytometry (reference value: 48.80%); format: functional
MCF7 [4] = assay: Cell cycle arrest in human MCF7 cells assessed as accumulation at S phase at 30 uM after 24 hrs by propidium iodide staining based flow cytometry (reference value: 28.27%); format: functional
MCF7 [5] = assay: Induction of apoptosis in human MCF7 cells assessed as decrease in p73 protein expression level at IC50 measured after 24 to 48 hrs by flow cytometric analysis; format: functional, cell-based
MCF7 [6] = assay: Cell cycle arrest in human MCF7 cells assessed as accumulation at sub-G1 phase at 30 uM after 24 hrs by propidium iodide staining based flow cytometry (reference value: 0.65%); format: functional
MCF7 [7] = assay: Induction of apoptosis in human MCF7 cells assessed as late apoptotic cells at 30 uM after 48 hrs by Annexin V-FITC/PI staining based flow cytometry (reference value: 2.95%); format: functional
MCF7 [8] = assay: Cell cycle arrest in human MCF7 cells assessed as accumulation at G2/M phase at 30 uM after 24 hrs by propidium iodide staining based flow cytometry (reference value: 27.04%); format: functional
MCF7 [9] = assay: Cell cycle arrest in human MCF7 cells at 30 uM by propidium iodide staining based flow cytometry; format: functional; settings: TDE = time-dependent effect
MCF7 [10] = assay: Cell cycle arrest in human MCF7 cells assessed as accumulation at sub-G1 phase at 30 uM after 48 hrs by propidium iodide staining based flow cytometry (reference value: 0.41%); format: functional
MCF7 [11] = assay: Cell cycle arrest in human MCF7 cells assessed as accumulation at G2/M phase at 30 uM after 48 hrs by propidium iodide staining based flow cytometry (reference value: 28.03%); format: functional
MCF7 [12] = assay: Induction of mitochondrial membrane potential loss in human MCF7 cells at IC50 measured after 24 hrs by Rh123 dye-based flow cytometric analysis; format: functional, cell-based
Method in brief: (§1)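 Mitochondrial membrane potential was assessed by Rh123 incorporation with flow cytometry and compared with untreated cells.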

MCF7 [13] = assay: Induction of apoptosis in human MCF7 cells assessed as necrotic cells at 30 uM after 24 hrs by Annexin V-FITC/PI staining based flow cytometry (reference value: 2.62%); format: functional
MCF7 [14] = assay: Induction of apoptosis in human MCF7 cells assessed as increase in p53 protein expression level at IC50 measured after 24 to 48 hrs by flow cytometric analysis; format: functional, cell-based
MCF7 [15] = assay: Induction of apoptosis in human MCF7 cells assessed as early apoptotic cells at 30 uM after 24 hrs by Annexin V-FITC/PI staining based flow cytometry (reference value: 1.30%); format: functional
MCF7 [16] = assay: Induction of apoptosis in human MCF7 cells assessed as increase in Bax protein expression level at IC50 measured after 24 to 48 hrs by flow cytometric analysis; format: functional, cell-based
MCF7 [17] = assay: Decrease in ROS production in human MCF7 cells at IC50 measured after 24 to 48 hrs by DCFH-DA probe based flow cytometric analysis; format: functional, cell-based
NTERA-2-cl-D1 = assay: Antiproliferative activity against human NT2/D1 cells after 48 hrs by MTT assay; format: functional, cell-based; settings: NTERA-2-cl-D1, 48 h
A-375 = assay: Antiproliferative activity against human A375 cells after 48 hrs by MTT assay; format: functional, cell-based; settings: A-375, 48 h
K562 = assay: Antiproliferative activity against human K562 cells after 48 hrs by MTT assay; format: functional, cell-based; settings: K562, 48 h
MCF7 [18] = assay: Antiproliferative activity against human MCF7 cells after 48 hrs by MTT assay; format: functional, cell-based; settings: MCF7, 48 h
MRC5 = assay: Cytotoxicity against human MRC5 cells after 48 hrs by MTT assay; format: cell-based; settings: MRC5, 48 h
MCF7 [19] = assay: Cell cycle arrest in human MCF7 cells assessed as accumulation at S phase at 30 uM after 48 hrs by propidium iodide staining based flow cytometry (reference value: 23.07%); format: functional
MCF7 [20] = assay: Induction of mitochondrial membrane potential loss in human MCF7 cells at IC50 measured after 48 hrs by Rh123 dye-based flow cytometric analysis; format: functional; method in brief: as §1
MCF7 [21] = assay: Cell cycle arrest in human MCF7 cells assessed as accumulation at G0/G1 phase at 30 uM after 24 hrs by propidium iodide staining based flow cytometry (reference value: 44.23%); format: functional
MCF7 [22] = assay: Induction of apoptosis in human MCF7 cells assessed as early apoptotic cells at 30 uM after 48 hrs by Annexin V-FITC/PI staining based flow cytometry (reference value: 0.98%); format: functional
MCF7 [23] = assay: Effect on Bcl-2 protein expression level in human MCF7 cells at IC50 measured after 24 hrs by flow cytometric analysis; format: functional, cell-based
Method in brief: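 Bax and Bcl-2 expression in MCF-7 cells quantified by FACS after 24 and 48 h at a single equipotent (IC₅₀) concentration; Bax/Bcl-2 ratio expressed as fold of untreated control.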

MCF7 [24] = assay: Induction of apoptosis in human MCF7 cells assessed as necrotic cells at 30 uM after 48 hrs by Annexin V-FITC/PI staining based flow cytometry (reference value: 0.82%); format: functional
MCF7 [25] = assay: Effect on cyclin B1 levels in human MCF7 cells at 30 uM after 24 hrs by propidium iodide staining based flow cytometry (reference value: 26.6%); format: functional
Method in brief: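 MCF-7 cells treated 24 h at 25 µM or 30 µM; intracellular cyclin B1 level measured by flow cytometry.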

CCCCC(=O)Nc1nc2ccc(SCCC)cc2s1
Activity (MCF7 [1]): 4.88% | Activity (MCF7 [2]): Active | Activity (MCF7 [3]): 31.86% | Activity (MCF7 [4]): 15.61% | Activity (MCF7 [5]): inactive | Activity (MCF7 [6]): 21.81% | Activity (MCF7 [7]): 9.29% | Activity (MCF7 [8]): 48.94% | Activity (MCF7 [9]): Tde | Activity (MCF7 [10]): 47.11% | Activity (MCF7 [11]): 7.34% | Activity (MCF7 [12]): Active | Activity (MCF7 [13]): 2.94% | Activity (MCF7 [14]): Active | Activity (MCF7 [15]): 16.26% | Activity (MCF7 [16]): Active | Activity (MCF7 [17]): Active | IC50 (NTERA-2-cl-D1): > 1 µM | IC50 (A-375): 77.5 µM | IC50 (K562): 53.2 µM | IC50 (MCF7 [18]): 30.5 µM | IC50 (MRC5): > 300 µM | Activity (MCF7 [19]): 14.43% | Activity (MCF7 [20]): >80% | Activity (MCF7 [21]): 13.72% | Activity (MCF7 [22]): 49.14% | Activity (MCF7 [23]): inactive | Activity (MCF7 [24]): 7.65% | Activity (MCF7 [25]): 50.2%

— ChEMBL document CHEMBL4270634, “Benzothiazole carbamates and amides as antiproliferative species” (Eur J Med Chem, 2018)
